Screens deposited in PubChem BioAssay by several laboratories.
An excerpt weighted towards active compounds, which were near 6.4% of everything screened.
E coli WT exp: growth inhibitors of wild-type E. coli, primary screen, strain BW25113, expanded library, OD600; growth inhibition, % at 100 µM; OD600 absorbance; 98,000 tested, 0.15% active; AID 710, 2007;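 active = growth inhibition above about 50% at one test dose, limit read from the data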;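 also: growth measured after 20 h incubation at 37 °C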
tolC growth inh: growth inhibitors of E. coli tolC mutant, primary screen, strain BW25113 ΔtolC::kan, 384-well; OD615; growth inhibition, % at 10 µM (by protocol); 65,000 tested, 2.2% active; AID 573, 2007;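 active = growth inhibition at or above a cutoff equal to the mean over every tested compound plus 3 SD, cut at about 60% in these data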;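 also: growth measured after 20 h incubation at 37 °C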
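test system = E. coli BW25113 ΔtolC::kan bacteria | medium = LB with kanamycin 50 µg/mL | signal = OD at 615 nm | schedule = 37 °C, 20 h exposure | evaluation = % inhibition of E. coli growth | compound dosing = one dose of 10 µM final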
Lung fibro prol: antiproliferative effect on LL 47 fibroblasts – human, LL 47 cells, CellTiter-Glo luminescence, primary screen; LL 47 human lung fibroblast viability, ATP luminescence; active compounds read low; viability, % at 10 µM; 85,000 tested, 1.1% active;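 active = viability at or below 50% in the single dose screen; inactive = viability above 50%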;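 also: compound exposure lasted 72 h before the ATP readout; 100% = median luminescence of untreated cell-only wells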
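material = human LL 47 lung fibroblast cells | dosing = compounds added from tenfold dosing solution, 0.1% DMSO final | timing = overnight cell rest, 72 h compound treatment at 37 °C | measured by = CellTiter-Glo luminescence measuring cellular ATP | evaluation = % viability versus median cells-only luminescence | control set = cell-only wells, no compound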
Jurkat tox 60K: cytotoxicity toward Jurkat T cells, primary screen, cytotoxicity control, cell-based, Jurkat E6.1, 60K MLSMR library | Jurkat E6.1 viability, ATP luminescence, 48 h | inhibition, % at 4 µM | 56,000 tested, 1.2% active;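 active = inhibition above the mean inhibition of all tested compounds plus 3 SD, cut at about 28% in these data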
H69AR inhibit: proliferation blockers of H69AR lung cancer cells, primary screen, cell-based, human, 86K library; H69AR lung tumor viability, ATP luminescence, 72 h; active compounds read low; viability, % at 10 µM; 85,000 tested, 6% active;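 active = viability at or below 40%; inactive = viability above 40%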;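 also: multidrug resistant small cell line overexpressing MRP-1 efflux transporter; 100% = mean luminescence of untreated control wells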
HUVEC inhibit: inhibitors of HUVEC proliferation, primary screen, cell-based, 384-well; CellTiter-Glo luminescence, 72 h; active compounds read low; viability, % at 10 µM (by protocol); 86,000 tested, 1.1% active;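 active = viability at or below 30%; inactive = viability above 30%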;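 also: 100% = median luminescence of DMSO-only cell control wells on each plate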
Active calls of the source: *; / = no result given.

SMILES	E coli WT exp	tolC growth inh	Lung fibro prol	Jurkat tox 60K	H69AR inhibit	HUVEC inhibit
CCC(C)C(NC(=O)c1ccccc1NC(=O)c1ccc(OC)cc1)C(=O)NCc1ccco1 (stereo not drawn)	6	12	103	3	82	90
COCCNC(=S)NC12CC3CC(CC(C3)C1)C2	0	/	89	/	91	101
CS(=O)(=O)N(Cc1ccco1)CC(O)Cn1c2ccccc2c2ccccc21 (stereo not drawn)	-9	22	/	0	/	/
CCOC(=O)C1(c2ccccc2)NC(c2ccccc2C)C2C(=O)N(c3ccc4c(c3)OCO4)C(=O)C21 (stereo not drawn)	-11	/	89	/	69	88
COc1ccc(CC(=O)Nc2cccc(-c3nnc(-c4ccccc4)o3)c2)cc1OC	-1	10	54	33*	51	46
CCOc1cc(C2C(C#N)=C(N)OC(C)=C2C(C)=O)c(Br)c(Br)c1OC(C)C (stereo not drawn)	/	/	62	/	3.2*	31
CC(C)(C)c1ccc(C(=O)N/C(=C\c2cccs2)C(=O)NCc2ccco2)cc1	-6	/	/	/	/	/
COc1ccc(NC2=NC3(CCCCC3)N=C(N)N2)cc1	12	23	107	2	103	113
COc1ccc(Cn2c(CCC(=O)Nc3ccc(C)c(C)c3)nc3cccnc32)cc1	-8	/	105	/	37*	84
O=C(CSc1nc(C2CC2)nc2ccccc12)N1c2ccccc2Sc2ccccc21	-17	/	/	/	/	/
COc1ccc(-c2nc(C#N)c(NCc3ccccc3Cl)o2)cc1OC	-7	0	93	-2	5.7*	59
O=C(OCC(=O)N1CCN(C(=O)c2ccco2)CC1)C1=COCCO1	1	0	100	/	111	91
Cc1ccc(S(=O)(=O)N2CCN(C(=O)COc3ccc(NC(=O)c4ccco4)cc3)CC2)cc1	1	/	106	/	37*	88
CCOC(=O)c1ccc(NC(=O)CCc2nc(-c3ccccc3Cl)no2)cc1	5	99*	95	2	29*	45
c1cncc(-c2nc3c4ccccc4nc(N4CCC(N5CCCCC5)CC4)n3n2)c1	/	0	/	1	/	/
Cc1ccc(-c2nnn(CC(=O)N(CC(=O)NCC3CCCO3)c3ccc(F)c(Cl)c3)n2)o1 (stereo not drawn)	-3	-9	98	-7	86	90
Clc1ccc(OCc2nnc(-c3ccccc3Br)o2)cc1	3	63*	107	-8	106	115
CC(C(=O)N1CCCc2ccccc21)N1C(=O)c2ccccc2C1=O (stereo not drawn)	/	/	106	/	92	105
Cc1n[nH]c(C)c1S(=O)(=O)N(CC(=O)N1CCc2ccccc21)c1ccc(C(C)C)cc1	2	18	63	-3	31*	44
OC1(c2ccccc2)C/C(=N\n2cnnc2)C=C1c1ccccc1 (stereo not drawn)	1	-5	101	-4	102	85
CCN(C(=O)c1cc2cc3ccc(C)cc3nc2o1)c1ccc(OC)cc1	-15	72*	124	4	57	101
Cc1cc(NC(=O)CSc2nc3ccccc3c(=O)n2Cc2ccc(F)cc2)no1	-2	-3	74	-5	40*	72
Cc1cc2cc(CN(Cc3ccc4c(c3)OCO4)C(=O)c3ccco3)c(=O)[nH]c2cc1C	-12	53	96	-2	33*	74
CCOC(=O)c1cccc(Nc2ncnc3ccc(C)cc23)c1	15	/	90	/	22*	84
CC(=O)Nc1ccc(NC2=Nc3ccccc3N3C2=Nc2c(c(C)nn2-c2ccccc2)C3c2ccccc2)cc1 (stereo not drawn)	-14	/	33*	/	67	76
SMILES	E coli WT exp	tolC growth inh	Lung fibro prol	Jurkat tox 60K	H69AR inhibit	HUVEC inhibit
Cc1cnc(C(=O)OCC(=O)Nc2oc(-c3ccccc3)c(-c3ccccc3)c2C#N)cn1	-3	45	71	-5	34*	98
COC(=O)C1=C(C)N(c2cc(Cl)cc(Cl)c2)C(=O)C1	2	3	70	/	3.6*	81
O=C(N/C(=C/c1ccco1)C(=O)N1CCCCC1)c1cccs1	-1	/	/	/	/	/
O=C(Cc1ccccc1[N+](=O)[O-])NCc1ccccc1Cl	1	/	/	/	/	/
CCOC(=O)C1=C(Cc2ccc(Cl)cc2)C(=O)c2ccccc2C1=O	-2	/	75	/	1.9*	21*
CCOC(=O)CNC(=O)C(=O)c1c(O)[nH]c2ccccc12	6	-9	48*	-5	92	97
O=C(O)CNc1nc(Cl)ccc1[N+](=O)[O-]	-4	/	93	/	82	85
CCOc1cc(/C=C\c2[nH]c(=O)[nH]c(=O)c2[N+](=O)[O-])ccc1OC(C)CC (stereo not drawn)	-12	/	92	/	98	15*
CC1(C(=O)OCC(=O)c2c[nH]c3ccccc23)CC1(Cl)Cl (stereo not drawn)	15	/	/	/	/	/
CC(=O)CS(=O)(=O)c1ccc(Oc2ccc(S(=O)(=O)CC(C)=O)cc2)cc1	/	/	99	/	86	104
O=C(Nc1cccc(-c2cnc3ccccc3n2)c1)c1ccccc1	0	/	/	/	/	/
COc1ccc2cc(C(=O)NCc3ccco3)c(=Nc3ccc(C(=O)O)cc3)oc2c1	0	38	93	4	21*	79
O=C(O)CSCC(=O)NCc1ccccc1	-2	-33	102	4	103	93
CCCn1c(=O)c(C(=O)Nc2nnc(CC)s2)c(O)c2ccccc21	/	50	99	8	23*	110
CC1(C)C(=O)OC(c2ccco2)C(C)(C)C1=O (stereo not drawn)	6	/	105	/	92	84
CS(=O)(=O)N(CC(=O)NC1CCCCC1)c1cccc(Cl)c1	-4	-4	94	-7	90	95
O=C(NCC1CCCC(CNC(=O)N2CCc3ccccc32)C1)N1CCc2ccccc21 (stereo not drawn)	-17	/	/	/	/	/
Cn1c(CCN2CCN(c3ccccc3)CC2)nc2cc(NC(=O)c3ccco3)ccc21	7	9	96	9	21*	88
O=C(Nc1nccs1)c1cc2c(s1)-c1ccccc1OC2	6	/	/	/	/	/
Cc1ccc(OCc2nnc(SCC(=O)Nc3cccc4ccccc34)n2-c2ccccc2)cc1	/	/	4.2*	/	18*	79
COC(C)(C)[C@]12CC(O)(c3ccccc3)ON1[C@H]1CCCCC1N2O (stereo partly drawn)	7	-27	94	-1	84	86
Cn1nc(CC(=O)Nc2ccc3c(c2)OCCO3)c2ccccc2c1=O	-6	20	/	95*	/	/
COc1cc(-c2nnc(-c3ccc(N4CCOCC4)cc3)o2)cc(OC)c1OC	-2	-2	95	-8	17*	84
CCOc1ccccc1NC(=O)Cn1nnc(-c2ccc(OCC)c(OCC)c2)n1	-3	9	73	-10	3.5*	55
Cc1cc2nnc(SCC(=O)NCc3ccco3)n2c2ccccc12	/	-7	/	84*	/	/
COC(=O)c1ccccc1NC(NC(=O)c1ccco1)C(=O)c1ccc(C)cc1 (stereo not drawn)	-5	12	87	-4	62	86
